In ChEMBL document CHEMBL1137735, “Novel 4H-1,3,4-oxadiazin-5(6H)-ones with hydrophobic and long alkyl chains: design, synthesis, and bioactive diversity on inhibition of monoamine oxidase, chitin biosynthesis and tumor cell” (Eur J Med Chem, 2009) one finds inhibition, IC50 and Activity data, which are given here for 21 compounds.

Assay [1] is filed under the species Rattus norvegicus. As to the kind of experiment: Inhibition of rat brain mitochondrial MAO at 0.01 mmol/L by kynuramine fluorimetric assay.
For assay [2], the species on record is Rattus norvegicus. Kind of assay: Inhibition of rat brain mitochondrial MAO at 0.1 mmol/L by kynuramine fluorimetric assay.
The species named for assay [3] is Rattus norvegicus. As to the kind of experiment: Inhibition of rat brain mitochondrial MAO at 1 mmol/L by kynuramine fluorimetric assay.
The test system of assay [4] is Saccharomyces cerevisiae. As to the kind of experiment: Inhibition of chitin synthase-mediated chitin synthesis in yeast at 250 uM by high throughput assay. The essentials:
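Yeast Saccharomyces cerevisiae cell extracts used as chitin synthase source in a modified non-radioactive chitin synthase assay; compounds screened at a single fixed level.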

The test system of assay [5] is Saccharomyces cerevisiae. Kind of assay: Inhibition of chitin synthase-mediated chitin synthesis in yeast by high throughput assay. The essentials:
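Enzyme source is Saccharomyces cerevisiae cell extract, run in a modified non-radioactive chitin synthase assay; five serial dilutions per compound tested to follow concentration dependence.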

The species named for assay [6] is Rattus norvegicus. As to the kind of experiment: Inhibition of rat brain mitochondrial MAO at 0.008 mmol/L by kynuramine fluorimetric assay.
The species entered for assay [7] is Rattus norvegicus. As to the kind of experiment: Inhibition of rat brain mitochondrial MAO at 0.08 mmol/L by kynuramine fluorimetric assay.
The species named for assay [8] is Rattus norvegicus. As to the kind of experiment: Inhibition of rat brain mitochondrial MAO at 0.8 mmol/L by kynuramine fluorimetric assay.
The nature of assay [9]: Inhibition of rat brain mitochondrial MAO by kynuramine fluorimetric assay.
The test system of assay [10] is A549. As to the kind of experiment: Cytotoxicity against human A549 cells by SRB assay. It is filed as functional, cell-based. A digest of the protocol: (§1)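 Growth inhibition of human lung A-549 and prostate PC-3 cancer cell lines, read out by sulforhodamine B dye staining; IC50 taken as the concentration giving 50% inhibition.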
For assay [11], the system named is PC-3. Kind of assay: Cytotoxicity against human PC3 cells by SRB assay. The assay is classed as functional, cell-based. A digest of the protocol:
as §1
On the technique in general: In SRB staining, fixed cells bind dye roughly in proportion to their protein.

Calls of active or inactive are those of the source. The calls are words filed in the database; no cut-off is given here.

On to `CCCCC(CCCC)NNC(=O)c1cccnc1OCC`, for which the inhibition (commonly the share of the control response that was lost under treatment) in [1] worked out at 0%; in assay [2], 6.09%; in [3], 21.7%.

Take `CCCCC(CCCC)N1N=C(c2ccc(CC)cc2)OCC1=O`: the inhibition result in assay [4] is “Active”.

On to `CCCCC(CCCC)NNC(=O)c1ccc(Cl)cc1Cl`, for which the inhibition came out at 9.33% in [1], 3.52% in assay [2] and 10.5% in assay [3].

Regarding `CCCCC(CCCC)N1N=C(c2ccc3c(c2)OCO3)OCC1=O`, the inhibition result in assay [4] is “Active”.

Turning to `C[C@@H]([C@H](N)C(=O)N[C@H](C(=O)O)[C@H]1O[C@@H](n2ccc(=O)[nH]c2=O)[C@H](O)[C@@H]1O)[C@H](O)c1ccc(O)cn1`, the inhibition result in assay [5] was “Dose-dependent effect”.

In the case of `CCCCC(CCCC)NNC(=O)c1ccc2ccccc2c1`, the inhibition in [1] worked out at 0%; in [2], 8.47%; in [3], 33.1%.

In the case of `O=C(NC(=O)c1c(F)cccc1F)Nc1ccc(Cl)cc1`, the inhibition result in assay [4] was “inactive”.

For the compound `CCCCOC(=O)CCN1N=C(c2cccc(C)c2)OCC1=O`, the results for the inhibition in [4] and in assay [5] were 95% and “Dose-dependent effect”, respectively.

As for `CCCCC(CCCC)N1N=C(c2cccnc2OCC)OCC1=O`, the inhibition in [4] was 98%; in assay [5], “Dose-dependent effect”.

`CCCCC(CCCC)N1N=C(c2ccc(Cl)cc2)OCC1=O`: the inhibition in assay [6] was 11.2%; in [7], 28.2%; in assay [8], 58.8%. The half-inhibitory concentration (IC50) (commonly the point on the concentration scale where inhibition reaches its midpoint) in assay [9] came out at 420 µM; in assay [10], 24.8 µM. Moreover, in assay [4], the inhibition result was “Active”.

With `CCc1ccc(C2=NN(CCC#N)C(=O)CO2)cc1`, the inhibition in [6] is 9.73%; in assay [7] it was 25.5%; in assay [8], 59.7%. In addition, the IC50 in assay [9] was 430 µM; in assay [10], > 100 µM; in [11], > 100 µM. Moreover, in assay [4], the inhibition entry was “Active”.

In the case of `CCCCC(CCCC)NNC(=O)c1ccc2c(c1)OCO2`, the figures for the inhibition in assay [1], in assay [2] and in [3] were 0%, 13.8% and 62.8%, respectively.

As for `CCCCC(CCCC)N1N=C(c2ccc3ccccc3c2)OCC1=O`, the inhibition came to 12.8% in assay [6], 20.3% in assay [7] and 54.6% in assay [8]. Further, the IC50 in assay [9] is 600 µM; in [10] it was > 100 µM; in assay [11], 42.5 µM. The inhibition entry in assay [4] was “Active”.

Take `CCCCC(CCCC)N1N=C(c2cc(OC)c(OC)c(OC)c2)OCC1=O`: the inhibition in assay [6] turned out to be 14%; in assay [7], 23.5%; in assay [8], 61.4%. Further, the values for the IC50 in assay [9], in assay [10] and in [11] were 410 µM, 9.91 µM and 14.4 µM, respectively. Further, the inhibition entry in assay [4] is “Active”.

For `CCCCC(CCCC)NNC(=O)c1cc(OC)c(OC)c(OC)c1`, in assay [9], the IC50 is 2300 µM. Also, the inhibition was 4.67% in assay [1], 8.16% in assay [2] and 35.5% in [3].

In the case of `CCCCC(CCCC)NNC(=O)c1ccc(Cl)cc1`, 2610 µM corresponded to half-maximal inhibition in assay [9] (IC50). The inhibition in [1] was 7.52%; in assay [2] it was 2.71%; in assay [3], 28.6%.

In assay [9], `CCc1ccc(C(=O)NNCCC#N)cc1` registered an IC50 of 240 µM. Moreover, the results for the inhibition in assay [1], in assay [2] and in assay [3] were 2.8%, 37% and 71.2%, respectively.

For `CCCCC(CCCC)NNC(=O)c1ccccc1Cl`, the inhibition in assay [1] was determined as 6.4%; in [2] it was 5.13%; in assay [3], 14.2%.

As to `CCCCC(CCCC)N1N=C(c2ccc(Cl)cc2Cl)OCC1=O`, the inhibition entry in assay [4] was “Active”.

Take `CCCCC(CCCC)N1N=C(c2cc(C)cc(C)c2)OCC1=O`: in [4], the inhibition entry is “Active”.

Turning to `N#CCCN1N=C(c2ccccc2)OCC1=O`, the result in [4] was Active.
